Measurements: ChEMBL document CHEMBL1275375, “Properties and synthesis of 2-{2-fluoro (or bromo)-4-[(2-oxocyclopentyl)methyl]phenyl}propanoic acid: nonsteroidal anti-inflammatory drugs with low membrane permeabilizing and gastric lesion-producing activities” (J Med Chem, 2010)
Active and inactive are the calls of the source. The calls are words filed in the database; no cut-off is given here.

Experiments:
[1] = target: Prostaglandin G/H synthase 1 (Homo sapiens, UniProt P23219); assay: Inhibition of COX1 in human whole blood assessed as TXB2 biosynthesis after 24 hrs by EIA; type: tissue-based
Procedure, shortened: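 IC50 taken from a four-parameter logistic fit of dose-response curves. Ratio is COX-1 IC50 / COX-2 IC50. Mean ± SEM, n = 3.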

[2] = target: T1, Prostaglandin G/H synthase 2 (Homo sapiens, UniProt P35354); assay: Inhibition of COX2 in human whole blood assessed as PGE2 biosynthesis after 24 hrs by EIA; type: tissue-based
T1 sequence (P35354 whole entry): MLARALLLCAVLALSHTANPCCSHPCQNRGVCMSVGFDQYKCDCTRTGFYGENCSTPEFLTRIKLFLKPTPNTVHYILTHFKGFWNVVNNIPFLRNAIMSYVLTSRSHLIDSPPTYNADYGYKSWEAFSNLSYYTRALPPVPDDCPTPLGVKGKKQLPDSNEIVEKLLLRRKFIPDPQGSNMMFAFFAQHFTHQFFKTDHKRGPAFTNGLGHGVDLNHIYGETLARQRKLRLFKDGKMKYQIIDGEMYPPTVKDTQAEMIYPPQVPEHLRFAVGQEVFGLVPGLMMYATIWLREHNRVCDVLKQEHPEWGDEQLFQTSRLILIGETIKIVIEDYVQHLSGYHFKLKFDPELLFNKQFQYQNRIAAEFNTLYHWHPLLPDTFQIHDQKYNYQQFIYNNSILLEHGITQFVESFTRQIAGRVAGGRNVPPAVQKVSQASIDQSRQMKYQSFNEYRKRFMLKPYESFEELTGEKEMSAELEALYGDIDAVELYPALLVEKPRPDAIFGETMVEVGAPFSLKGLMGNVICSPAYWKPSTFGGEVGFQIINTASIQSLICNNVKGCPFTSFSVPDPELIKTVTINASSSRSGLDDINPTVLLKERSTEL

Homo sapiens = species on record: Homo sapiens; assay: Selectivity ratio of IC50 for human COX1-derived TXB2 biosynthesis to IC50 for human COX2-derived PGE2 biosynthesis
Procedure, shortened: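 Human whole blood assay of COX-1- and COX-2-derived PG biosynthesis. IC50 taken from a four-parameter logistic fit of dose-response curves. Ratio is COX-1 IC50 / COX-2 IC50. Mean ± SEM, n = 3.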

Rattus norvegicus [3] = assay: Toxicity in Wistar rat assessed as gastric lesion at 40 to 50 mg/kg, po; type: organism-based, Stomach; design: dose 40-50 mg/kg, route oral; settings: in vivo
Procedure, shortened: (§1)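 Rats dosed orally (low or high dose); stomachs removed 8 h after dosing and scored for hemorrhagic damage to give a lesion index. Mean ± SEM, n = 3.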

Rattus norvegicus [4] = assay: Antiinflammatory activity against Wistar rat assessed as decrease in gastric level of PGE2 at 40 to 50 mg/kg, po; type: functional, organism-based; settings: Stomach
Procedure, shortened: (§2)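 Rats dosed orally (low or high dose); stomachs removed 8 h later and gastric PGE₂ level measured by EIA. Mean ± SEM, n = 3, compared with vehicle.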

Rattus norvegicus [5] = assay: Antiinflammatory activity in rat assessed as inhibition of carrageenan-induced paw edema at 10 mg/kg, po administered 1 hr before carrageenan challenge measured after 3 to 6 hrs; type: functional, organism-based; design: dose 10 mg/kg
Procedure, shortened: (§3)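 Oral dosing of rats 1 h before intradermal injection of 1% carrageenan into the left hindpaw. Paw edema measured 3 h and 6 h after carrageenan. Mean ± SEM, n = 3-4, compared with vehicle.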

[6] = Membrane permeabilization activity in calcein-loaded liposome assessed as calcein release at […] by fluorescence assay; type: physicochemical; settings: artificial membrane
Procedure, shortened: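 Calcein-loaded liposomes exposed to compound; release of self-quenched calcein into the medium read as a rise in fluorescence. Triton X-100 (10 μM) defined 100% permeabilization. Mean ± SEM, n = 3.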

Rattus norvegicus [7] = assay: Toxicity in Wistar rat assessed as gastric lesion at 52 to 65 mg/kg, po; type: organism-based, Stomach; design: dose 52-65 mg/kg, route oral; settings: in vivo; procedure, shortened: as §1
Rattus norvegicus [8] = assay: Antiinflammatory activity against Wistar rat assessed as decrease in gastric level of PGE2 at 52 to 65 mg/kg, po; type: functional, organism-based; settings: Stomach; procedure, shortened: as §2
Rattus norvegicus [9] = assay: Antiinflammatory activity in rat assessed as inhibition of carrageenan-induced paw edema at 13 mg/kg, po administered 1 hr before carrageenan challenge measured after 3 to 6 hrs; type: functional, organism-based; design: dose 13 mg/kg; procedure, shortened: as §3
Rattus norvegicus [10] = assay: Toxicity in Wistar rat assessed as gastric lesion at 43 to 53 mg/kg, po; type: organism-based, Stomach; design: dose 43-53 mg/kg, route oral; settings: in vivo; procedure, shortened: as §1
Rattus norvegicus [11] = assay: Antiinflammatory activity against Wistar rat assessed as decrease in gastric level of PGE2 at 43 to 53 mg/kg, po; type: functional, organism-based; settings: Stomach; procedure, shortened: as §2
Rattus norvegicus [12] = assay: Antiinflammatory activity in rat assessed as inhibition of carrageenan-induced paw edema at 11 mg/kg, po administered 1 hr before carrageenan challenge measured after 3 to 6 hrs; type: functional, organism-based; design: dose 11 mg/kg; procedure, shortened: as §3

Chain of Prostaglandin G/H synthase 1 (P23219 whole entry): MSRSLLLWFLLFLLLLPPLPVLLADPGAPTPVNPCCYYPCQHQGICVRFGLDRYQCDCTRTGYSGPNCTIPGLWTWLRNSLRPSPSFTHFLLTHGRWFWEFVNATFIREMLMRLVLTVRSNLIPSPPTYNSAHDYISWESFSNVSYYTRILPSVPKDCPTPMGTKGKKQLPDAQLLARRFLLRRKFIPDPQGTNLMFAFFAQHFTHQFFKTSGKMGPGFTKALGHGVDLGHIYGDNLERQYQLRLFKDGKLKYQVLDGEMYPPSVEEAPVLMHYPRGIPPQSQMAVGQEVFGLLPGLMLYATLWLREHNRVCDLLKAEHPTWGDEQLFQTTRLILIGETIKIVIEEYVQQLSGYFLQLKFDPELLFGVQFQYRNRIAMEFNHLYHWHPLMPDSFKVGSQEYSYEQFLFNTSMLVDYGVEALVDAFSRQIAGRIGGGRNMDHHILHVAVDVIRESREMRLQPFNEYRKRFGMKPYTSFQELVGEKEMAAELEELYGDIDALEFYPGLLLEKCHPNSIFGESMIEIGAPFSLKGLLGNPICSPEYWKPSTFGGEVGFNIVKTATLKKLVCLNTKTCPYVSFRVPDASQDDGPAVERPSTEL

| IC50 [1] | IC50 [2] | Ratio IC50 (Homo sapiens) | SMILES | Activity (Rattus norvegicus [3]) | Activity (Rattus norvegicus [4]) | Activity (Rattus norvegicus [5]) | Activity [6] | Activity (Rattus norvegicus [7]) | Activity (Rattus norvegicus [8]) | Activity (Rattus norvegicus [9]) | Activity (Rattus norvegicus [10]) | Activity (Rattus norvegicus [11]) | Activity (Rattus norvegicus [12]) |
| --- | --- | --- | --- | --- | --- | --- | --- | --- | --- | --- | --- | --- | --- |
| 2.2 µM | 8.5 µM | 0.3 | CC(C(=O)O)c1ccc(C[C@H]2CCC[C@@H]2O)cc1Br (relative stereo) |  |  |  |  |  |  |  |  |  |  |
| 7.7 µM | 48 µM | 0.2 | CC(C(=O)O)c1ccc(C[C@@H]2CCC[C@@H]2O)cc1F (relative stereo) |  |  |  |  |  |  |  |  |  |  |
| 0.6 µM | 3.1 µM | 0.4 | CC(C(=O)O)c1ccc(C[C@H]2CCC[C@@H]2O)cc1F (relative stereo) |  |  |  |  |  |  |  |  |  |  |
| 30.3 µM | 65.3 µM | 0.5 | CC(C(=O)[O-])c1ccc(CC2CCCC2=O)cc1Br.[Na+] (stereo not drawn) [BROMOLOXOPROFEN] |  |  |  | Not Active | Toxic | Active | Active |  |  |  |
| 7.2 µM | 34 µM | 0.2 | CC(C(=O)O)c1ccc(C[C@@H]2CCC[C@@H]2O)cc1Br (relative stereo) |  |  |  |  |  |  |  |  |  |  |

| SMILES | IC50 [1] | IC50 [2] | Ratio IC50 (Homo sapiens) | Activity (Rattus norvegicus [3]) | Activity (Rattus norvegicus [4]) | Activity (Rattus norvegicus [5]) | Activity [6] | Activity (Rattus norvegicus [7]) | Activity (Rattus norvegicus [8]) | Activity (Rattus norvegicus [9]) | Activity (Rattus norvegicus [10]) | Activity (Rattus norvegicus [11]) | Activity (Rattus norvegicus [12]) |
| --- | --- | --- | --- | --- | --- | --- | --- | --- | --- | --- | --- | --- | --- |
| CC(C(=O)[O-])c1ccc(CC2CCCC2=O)cc1.[Na+] (stereo not drawn) [LOXOPROFEN SODIUM] | 23.5 µM | 10.1 µM | 2.5 | Toxic | Active | Active | Active |  |  |  |  |  |  |
| CC(C(=O)[O-])c1ccc(CC2CCCC2=O)cc1F.[Na+] (stereo not drawn) [FLUORO LOXOPROFEN] | 24.2 µM | 14.3 µM | 2.5 |  |  |  | Not Active |  |  |  | Toxic | Active | Active |
